Results as given in ChEMBL document CHEMBL5126630, “Optimization of the Prodrug Moiety of Remdesivir to Improve Lung Exposure/Selectivity and Enhance Anti-SARS-CoV-2 Activity” (J Med Chem, 2022).
Active and inactive are the calls of the source. No cut-off for these calls is given here.

Key:
SARS-CoV-2 [1] = assay: Antiviral activity against SARS-CoV-2 infected in African green monkey Vero E6 cells assessed as protection against virus-induced cytopathic effect incubated for 2 days by CellTiter-Glo assay; assay type: functional, organism-based; details: Severe acute respiratory syndrome coronavirus 2, Vero 76, 48 h
SARS-CoV-2 [2] = assay: Antiviral activity against SARS-CoV-2 delta B.1.617.2 infected in African green monkey Vero E6 cells assessed as protection against virus-induced cytopathic effect incubated for 2 days by CellTiter-Glo assay; assay type: functional, organism-based; details: Severe acute respiratory syndrome coronavirus 2, delta B.1.617.2, Vero 76, 48 h
[3] = Stability in hamster plasma assessed as half life; assay type: ADME, cell-free, Cricetulus griseus; details: chinese hamster
[4] = Drug metabolism in hamster lymph node assessed as NTP metabolite formation at 10 mg/kg, iv measured upto 24 hrs by LC-MS/MS analysis; assay type: ADME, organism-based, Cricetulus griseus; details: chinese hamster, in vivo
Method in brief: (§1)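 Female catheterized hamsters were dosed 10 mg/kg iv at 2 mg/mL; remdesivir was in 15% cyclodextrin at pH 3–3.5 and the prodrug in cyclodextrin or albumin. Two per group were sacrificed at 0.5–24 h. Tissues were homogenized in 70% methanol with internal standard. NTP was measured by ion-pairing LC-MS/MS (dimethylhexylamine/ammonium formate mobile phase), negative-ion MRM, against 10-point 5–5000 ng/mL standards. Exposure was reported as AUC.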

SARS-CoV-2 [5] = assay: Antiviral activity against SARS-CoV-2 beta B.1.351 infected in African green monkey Vero E6 cells assessed as protection against virus-induced cytopathic effect incubated for 2 days by CellTiter-Glo assay; assay type: functional, organism-based; details: Severe acute respiratory syndrome coronavirus 2, beta B.1.351, Vero 76, 48 h
Vero 76 = assay: Cytotoxicity against African green monkey Vero E6 cells at 10 uM; assay type: toxicity, cell-based; details: chlorocebus sabaeus, vero 76, 10 µM
SARS-CoV-2 [6] = assay: Antiviral activity against SARS-CoV-2 alpha B.1.1.7 infected in African green monkey Vero E6 cells assessed as protection against virus-induced cytopathic effect incubated for 2 days by CellTiter-Glo assay; assay type: functional, organism-based; details: Severe acute respiratory syndrome coronavirus 2, alpha B.1.1.7, Vero 76, 48 h
[7] = Stability in human plasma assessed as half life; assay type: ADME, cell-free
[8] = Drug metabolism in hamster lung assessed as NTP metabolite formation at 10 mg/kg, iv measured upto 24 hrs by LC-MS/MS analysis; assay type: ADME, organism-based, Cricetulus griseus; details: chinese hamster, in vivo; method in brief: as §1
[9] = Drug accumulation in hamster kidney at 10 mg/kg, iv measured upto 24 hrs by LC-MS/MS analysis; assay type: ADME, organism-based, Cricetulus griseus; details: chinese hamster, in vivo
Method in brief: (§2)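 Catheterized female hamsters received 10 mg/kg iv at 2 mg/mL. The remdesivir vehicle was 15% cyclodextrin at pH 3–3.5; the test prodrug was given in cyclodextrin or albumin formulation. Two animals per group were sacrificed at 0.5, 1, 4, 7 and 24 h. Tissues were homogenized in 5-fold 70% methanol with internal standard and supernatants analysed by LC-MS against 5–5000 ng/mL standard curves.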

[10] = Drug metabolism in hamster blood assessed as NTP metabolite formation at 10 mg/kg, iv measured upto 24 hrs by LC-MS/MS analysis; assay type: ADME, organism-based, Cricetulus griseus; details: chinese hamster, in vivo; method in brief: as §1
[11] = Drug metabolism in hamster spleen assessed as NTP metabolite formation at 10 mg/kg, iv measured upto 24 hrs by LC-MS/MS analysis; assay type: ADME, organism-based, Cricetulus griseus; details: chinese hamster, in vivo; method in brief: as §1
SARS-CoV-2 [12] = assay: Antiviral activity against SARS-CoV-2 infected in African green monkey Vero E6 cells assessed as reduction in viral titer incubated for 2 days by CellTiter-Glo assay; assay type: functional, organism-based; details: Severe acute respiratory syndrome coronavirus 2; Vero 76; time 2.0 day
[13] = Stability in human microsomes assessed as half life; assay type: ADME, Microsome
[14] = Prodrug activation in human Calu-3 cells assessed as ALA release at 10 uM measured upto 12 hrs by LC-MS analysis; assay type: cell-based; details: calu-3, 12 h
Method in brief: (§3)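 Calu-3 cells (1–5 × 10^5/well) were cultured 12 h, then exposed to 10 μM drug at 37 °C for 2, 6 and 12 h (n = 3). Cells were detached with trypsin-EDTA, pelleted and washed three times with ice-cold PBS. Drug was extracted overnight at −20 °C in ice-cold 70% methanol, and supernatants were analysed by LC-MS.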

[15] = Stability in hamster microsomes assessed as half life; assay type: ADME, Cricetulus griseus, Microsome; details: chinese hamster
[16] = Drug accumulation in hamster liver at 10 mg/kg, iv measured upto 24 hrs by LC-MS/MS analysis; assay type: ADME, organism-based, Cricetulus griseus; details: chinese hamster, in vivo; method in brief: as §2
[17] = Prodrug activation in human Calu-3 cells assessed as NUC release at 10 uM measured upto 12 hrs by LC-MS analysis; assay type: cell-based; details: calu-3, 12 h; method in brief: as §3
[18] = Prodrug activation in human Calu-3 cells assessed as NTP release at 10 uM measured upto 12 hrs by LC-MS analysis; assay type: cell-based; details: calu-3, 12 h; method in brief: as §3
SARS-CoV-2 [19] = assay: Antiviral activity against SARS-CoV-2 gamma P.1 infected in African green monkey Vero E6 cells assessed as protection against virus-induced cytopathic effect incubated for 2 days by CellTiter-Glo assay; assay type: functional, organism-based; details: Severe acute respiratory syndrome coronavirus 2, gamma P.1, Vero 76, 48 h
[20] = Stability in mouse plasma assessed as half life; assay type: ADME, cell-free
[21] = Stability in mouse microsomes assessed as half life; assay type: ADME, Microsome

SMILES | EC50 (SARS-CoV-2 [1]) [µM] | EC50 (SARS-CoV-2 [2]) [µM] | half-life [3] [min] | Drug metabolism [4] | EC50 (SARS-CoV-2 [5]) [µM] | Activity (Vero 76) | EC50 (SARS-CoV-2 [6]) [µM] | half-life [7] [min] | Drug metabolism [8] | Drug uptake [9] [%] | Drug metabolism [10] | Drug metabolism [11] | Activity (SARS-CoV-2 [12]) | half-life [13] [min] | Drug metabolism [14] | half-life [15] [min] | Drug uptake [16] [%] | Drug metabolism [17] | Drug metabolism [18] | EC50 (SARS-CoV-2 [19]) [µM] | further results
CCC(CC)COC(=O)[C@H](C)N[P@](=O)(OC[C@H]1O[C@@](C#N)(c2ccc3c(N)ncnn23)[C@H](O)[C@@H]1O)Oc1ccccc1 [REMDESIVIR] | 3.3 | 9.2 | 54.5 | Metabolite_Detected | 32 | Non-Toxic | 4.7 | 40.7 | Metabolite_Detected | 80 | Metabolite_Detected | Metabolite_Detected | Active | 0.86 | Metabolite_Detected | 0.48 | 80 | Metabolite_Detected | Metabolite_Detected | 3.7 | 
C[C@H](NP(=O)(OC[C@H]1O[C@@](C#N)(c2ccc3c(N)ncnn23)[C@H](O)[C@@H]1O)Oc1cccc2ccccc12)C(=O)OCc1ccccc1 (stereo not given in full) |  |  | 55.8 |  |  |  |  | 52.4 |  |  |  |  |  | 1.05 |  | 0.46 |  |  |  |  | 
CCCCC/C=C\C/C=C\CCCCCCCCOC(=O)[C@H](C)NP(=O)(OC[C@H]1O[C@@](C#N)(c2ccc3c(N)ncnn23)[C@H](O)[C@@H]1O)Oc1ccccc1 (stereo not given in full) | 0.4 | 5.6 | 128 | Metabolite_Detected | 15.9 | Non-Toxic | 2.5 | 192 | Metabolite_Detected | 80 | Metabolite_Detected | Metabolite_Detected | Active | 8.33 | Metabolite_Detected | 16.2 | 80 | Metabolite_Detected | Metabolite_Detected | 1.7 | half-life [20]: 1.03 min; half-life [21]: 8.65 min
CCCCCCCCCCCCOC(=O)[C@H](C)NP(=O)(OC[C@H]1O[C@@](C#N)(c2ccc3c(N)ncnn23)[C@H](O)[C@@H]1O)Oc1ccccc1 (stereo not given in full) |  |  | 71.2 |  |  |  |  | 47.1 |  |  |  |  |  | 4.29 |  | 2.72 |  |  |  |  | 
CCCCC/C=C\C/C=C\CCCCCCCCOC(=O)[C@H](C)NP(=O)(OC[C@H]1O[C@@](C#N)(c2ccc3c(N)ncnn23)[C@H](O)[C@@H]1O)Oc1cccc2ccccc12 (stereo not given in full) |  |  | 271 |  |  |  |  | 286 |  |  |  |  |  | 19.7 |  | 61.8 |  |  |  |  | half-life [20]: 3.44 min; half-life [21]: 13.6 min
CCCCCCCCCCCCOC(=O)[C@H](C)NP(=O)(OC[C@H]1O[C@@](C#N)(c2ccc3c(N)ncnn23)[C@H](O)[C@@H]1O)Oc1cccc2ccccc12 (stereo not given in full) |  |  | 158 |  |  |  |  | 154 |  |  |  |  |  | 6.11 |  | 3.49 |  |  |  |  | 
